These results are taken from ChEMBL document CHEMBL4011650, “3-Hydroxy-1H-quinazoline-2,4-dione as a New Scaffold To Develop Potent and Selective Inhibitors of the Tumor-Associated Carbonic Anhydrases IX and XII” (J Med Chem, 2017).

In general, Ki refers to the dissociation constant of the complex between target and ligand, obtained from inhibition or displacement.

One data set addresses Carbonic anhydrase 2 (Homo sapiens, UniProt P00918). The data set is described as follows: Inhibition of recombinant human carbonic anhydrase 2 preincubated for 15 mins prior to testing by phenol red based stopped-flow CO2 hydration assay.
For data set [1], the system named is HT-29. The data set is described as follows: Antiproliferative activity against human HT-29 cells assessed as cell viability at 100 uM after 72 hrs under hypoxic conditions by MTT assay relative to control. The conditions noted are these: HT-29, 72 h, read-out: Activity. In kind it is functional. An outline of the steps:
(§1)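 HT-29 cells were grown in high-glucose DMEM with 20% FBS, seeded at 1·10^4/well and dosed 24 h later. Incubation was in a hypoxic chamber (0.1% O2, 5% CO2, balance N2) for 16, 48 or 72 h. Cells were washed, given MTT 1 mg/ml for 30 min at 37 °C, and formazan was dissolved in DMSO and read at 550 nm. Viability is % of untreated control, mean ± S.E.M.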
(Tetrazolium dyes change colour on reduction, which living cells bring about.)

A short description of data set [2]: Antiproliferative activity against human HT-29 cells assessed as cell viability at 300 uM after 48 hrs under normoxic conditions by MTT assay relative to control. The conditions noted are these: read-out: Activity. The data set is classed as cell-based. An outline of the steps:
(§2)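 HT-29 cells in high-glucose DMEM with 20% FBS were seeded at 1·10^4/well and treated 24 h later. Incubation was under normoxia (20% O2, air with 5% CO2) at 37 °C for 16, 48 or 72 h. Viability was read by MTT reduction (1 mg/ml, 30 min), with formazan in DMSO read at 550 nm, relative to untreated control set at 100%. Quadruplicates on at least three cell batches.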

Data set [3] concerns HT-29. The data set is described as follows: Antiproliferative activity against human HT-29 cells assessed as cell viability at 30 uM after 48 hrs under hypoxic conditions by MTT assay relative to control. The data set is classed as functional. The settings on record: HT-29, 48 h, read-out: Activity. An outline of the steps: as §1
Another data set has as its target Carbonic anhydrase 1 (Homo sapiens, UniProt P00915). The data set is described as follows: Inhibition of recombinant human carbonic anhydrase 1 preincubated for 15 mins prior to testing by phenol red based stopped-flow CO2 hydration assay.
Data set [4] in a line: Antiproliferative activity against human HT-29 cells assessed as cell viability at 300 uM after 72 hrs under normoxic conditions by MTT assay relative to control. The conditions noted are these: read-out: Activity. In kind it is cell-based. The method, boiled down: as §2
Data set [5] relates to HT-29. The data set is described as follows: Antiproliferative activity against human HT-29 cells assessed as cell viability at 300 uM after 72 hrs under hypoxic conditions by MTT assay relative to control. The data set is classed as functional. The conditions noted are these: HT-29, 72 h, read-out: Activity. An outline of the steps:
as §1

Data set [6] concerns HT-29. The data set is described as follows: Antiproliferative activity against human HT-29 cells assessed as reduction in cell viability at 30 to 300 uM after 16 hrs under hypoxic conditions by MTT assay relative to control. The data set is classed as functional, cell-based. The method, boiled down: as §1
A further data set has as its target Carbonic anhydrase 9 (Homo sapiens, UniProt Q16790).
The nature of data set [7]: Antiproliferative activity against human HT-29 cells assessed as cell viability at 100 uM after 72 hrs under normoxic conditions by MTT assay relative to control. In kind it is cell-based. The settings on record: read-out: Activity. An outline of the steps: as §2
The nature of data set [8]: Antiproliferative activity against human HT-29 cells assessed as cell viability at 30 uM after 48 hrs under normoxic conditions by MTT assay relative to control. The data set is classed as cell-based. The settings on record: read-out: Activity. The method, boiled down:
as §2

Data set [9] concerns HT-29. The data set is described as follows: Antiproliferative activity against human HT-29 cells assessed as reduction in cell viability at 30 to 300 uM after 16 hrs under normoxic conditions by MTT assay relative to control. In kind it is cell-based. The conditions noted are these: ht-29, 16 h. An outline of the steps: as §2
The test system of data set [10] is HT-29. The data set is described as follows: Antiproliferative activity against human HT-29 cells assessed as cell viability at 30 uM after 72 hrs under hypoxic conditions by MTT assay relative to control. The data set is classed as functional. The settings on record: HT-29, 72 h, read-out: Activity. An outline of the steps:
as §1

Data set [11] can be described thus: Antiproliferative activity against human HT-29 cells assessed as cell viability at 100 uM after 48 hrs under normoxic conditions by MTT assay relative to control. The data set is classed as cell-based. The conditions noted are these: read-out: Activity. The method, boiled down: as §2
Data set [12] is described as follows: Antiproliferative activity against human HT-29 cells assessed as cell viability at 30 uM after 72 hrs under normoxic conditions by MTT assay relative to control. The conditions noted are these: read-out: Activity. In kind it is cell-based. An outline of the steps: as §2
The subject of data set [13] is HT-29. Briefly: Antiproliferative activity against human HT-29 cells assessed as cell viability at 300 uM after 48 hrs under hypoxic conditions by MTT assay relative to control. In kind it is functional. The conditions noted are these: HT-29, 48 h, read-out: Activity. An outline of the steps: as §1
Data set [14] relates to HT-29. Briefly: Antiproliferative activity against human HT-29 cells assessed as cell viability at 100 uM after 48 hrs under hypoxic conditions by MTT assay relative to control. The conditions noted are these: HT-29, 48 h, read-out: Activity. In kind it is functional. An outline of the steps:
as §1

Active and inactive are the calls of the source. The rule behind the calls is not given here.

Chain of Carbonic anhydrase 1 (P00915 whole entry): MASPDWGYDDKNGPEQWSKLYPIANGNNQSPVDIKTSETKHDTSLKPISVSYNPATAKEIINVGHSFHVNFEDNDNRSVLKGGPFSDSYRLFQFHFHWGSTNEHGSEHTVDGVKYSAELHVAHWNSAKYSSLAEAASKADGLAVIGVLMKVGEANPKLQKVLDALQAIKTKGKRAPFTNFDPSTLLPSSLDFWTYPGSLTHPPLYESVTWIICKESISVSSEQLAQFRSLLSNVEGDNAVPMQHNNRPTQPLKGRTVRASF

As for `O=C(NCc1ccccc1)Nc1ccc2[nH]c(=O)n(O)c(=O)c2c1`, the results for the inhibitory constant (Ki) on Carbonic anhydrase 2, at Carbonic anhydrase 1 and on Carbonic anhydrase 9 were above 10 µM, above 10 µM and 0.0267 µM, respectively. Moreover, the viability at 100 µM in the data set on HT-29 [1] is 40.2%; in the data set with HT-29 [14] it was 46%. Besides, the viability at 48 h, 300 µM in data set [2] was determined as 85.6%. In addition, the viability at 30 µM was found to be 50.6% with HT-29 [3] and 33.4% with HT-29 [10]. In addition, the viability at 72 h, 300 µM in data set [4] was 61.3%. The viability at 300 µM in the data set on HT-29 [5] amounted to 59.9%; in the data set on HT-29 [13], 78.2%. The result with HT-29 [6] was Active. Besides, in [7], the viability at 72 h, 100 µM was found to be 51.7%. In data set [8], the viability at 48 h, 30 µM was 57.4%. Further, the Activity result with HT-29 [9] is reported as “Toxic”. Further, the viability at 48 h, 100 µM in data set [11] was 56.9%. Moreover, the viability at 72 h, 30 µM in [12] turned out to be 32.4%.

`O=C1C=CCN1c1cc2c(=O)n(O)c(=O)[nH]c2cc1Cl`: the inhibition constant (Ki) at Carbonic anhydrase 2 was above 10 µM; at Carbonic anhydrase 1, above 10 µM; on Carbonic anhydrase 9, 0.0083 µM. Also, the viability at 100 µM with HT-29 [1] is 45.7%; in the data set with HT-29 [14], 60.1%. Moreover, in [2], the viability at 48 h, 300 µM came out at 106%. Moreover, the viability at 30 µM in the data set with HT-29 [3] was 50.6%; in the data set with HT-29 [10], 20.6%. Moreover, the viability at 72 h, 300 µM in data set [4] turned out to be 68.3%. For the same molecule, the viability at 300 µM in the data set with HT-29 [5] was 65.2%; in the data set on HT-29 [13], 88.9%. In addition, in data set [7], the viability at 72 h, 100 µM was 57.3%. For the same molecule, in data set [8], the viability at 48 h, 30 µM turned out to be 48.5%. In addition, in data set [11], the viability at 48 h, 100 µM came out at 56.2%. Also, in data set [12], the viability at 72 h, 30 µM turned out to be 36.4%.
